Laboratory results as given in ChEMBL document CHEMBL1143844, “Biochemical studies on the mechanism of human immunodeficiency virus type 1 reverse transcriptase resistance to 1-(beta-D-dioxolane)thymine triphosphate” (Antimicrob Agents Chemother, 2007).

Tests used:
[1] = Inhibition of HIV1 reverse transcriptase 75I/77L/116Y/151M mutant in presence of 5 mM ATP by heteropolymeric DNA polymerase assay; set-up: species or system Human immunodeficiency virus 1
In short: (§1)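 Heteropolymeric DNA polymerase assay with ATP added at 5 mM. Purified HIV-1 RT at 30–100 pM acts on a plate-bound DNA primer with a 5′-A12-(GTCA)5-3′ template. dATP, dGTP, dCTP and BrdUTP at 1.0 μM each. Incubation 180 min at 33°C. BrdUMP incorporation read via anti-BrdU-AP at 405 nm after NaOH dehybridization. IC50 from seven inhibitor concentrations, at least two experiments in duplicate.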

[2] = target: T1, Human immunodeficiency virus type 1 reverse transcriptase (Human immunodeficiency virus 1, UniProt Q72547); assay: Inhibition of HIV1 LAI reverse transcriptase wild type LAI by heteropolymeric DNA polymerase assay
In short: (§2)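 Heteropolymeric assay without ATP: plate-bound 18-mer DNA primer (~110 nM) with 50-mer 5′-A12-(GTCA)5 template (190 nM). dATP, dGTP, dCTP and BrdUTP at 1.0 μM each, in HEPES 50 mM pH 7.3, MgCl2 10 mM. RT 30–100 pM, 33°C for 180 min, then NaOH dehybridization and anti-BrdU-AP tracer read at 405 nm. IC50 from seven triphosphate concentrations; two to four runs in duplicate.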

[3] = target: T1, Human immunodeficiency virus type 1 reverse transcriptase; assay: Inhibition of HIV1 pNL4-3 reverse transcriptase wild type pNL4-3 by heteropolymeric DNA polymerase assay; in short: as §2
[4] = Inhibition of HIV1 pNL4-3 reverse transcriptase 115F mutant by heteropolymeric DNA polymerase assay; set-up: species or system Human immunodeficiency virus 1
In short: (§3)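 Purified p66/p51 HIV-1 RT, or p66 homodimer for 65R, at 30–100 pM (about 1.5–4.5 mU/well). Plate-bound 18-mer DNA primer on a 50-base 5′-A12-(GTCA)5-3′ DNA template. dATP, dGTP, dCTP and BrdUTP at 1.0 μM each, no ATP. Buffer: HEPES 50 mM pH 7.3, 10 mM MgCl2. Incubation 180 min at 33°C, NaOH dehybridization, anti-BrdU-AP tracer, A405. IC50 from seven inhibitor concentrations, at least two experiments in duplicate.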

[5] = Inhibition of HIV1 reverse transcriptase wild type HXB2(a) in presence of 1 uM dNTP by heteropolymeric DNA polymerase assay; set-up: species or system Human immunodeficiency virus 1
In short: (§4)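 Heteropolymeric DNA assay containing 5 mM ATP on the 5′-A12-(GTCA)5 template, with each dNTP (BrdUTP in place of TTP) at 1 μM or, in the modified version, 20 μM. HEPES 50 mM pH 7.3, MgCl2 10 mM, 33°C for 180 min, then NaOH step and anti-BrdU-AP readout at 405 nm. Mean IC50 from at least two runs in duplicate.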

[6] = Inhibition of HIV1 reverse transcriptase 41L/69S-SG/210W/215Y mutant in presence of 5 mM ATP by heteropolymeric DNA polymerase assay; set-up: species or system Human immunodeficiency virus 1; in short: as §1
[7] = Inhibition of HIV1 reverse transcriptase 41L/67N/70R/184V/210W/215Y mutant in presence of 5 mM ATP by heteropolymeric DNA polymerase assay; set-up: species or system Human immunodeficiency virus 1; in short: as §1
[8] = Inhibition of HIV1 reverse transcriptase 184V mutant in presence of 5 mM ATP by heteropolymeric DNA polymerase assay; set-up: species or system Human immunodeficiency virus 1; in short: as §1
[9] = Inhibition of HIV1 reverse transcriptase wild type HXB2(a) in presence of 5 mM ATP by heteropolymeric DNA polymerase assay; set-up: species or system Human immunodeficiency virus 1
In short: (§5)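 Heteropolymeric DNA assay with 5 mM ATP added: immobilized 18-mer primer, 5′-A12-(GTCA)5 50-mer template, dATP/dGTP/dCTP/BrdUTP at 1.0 μM each, HEPES 50 mM pH 7.3, MgCl2 10 mM. RT 30–100 pM, incubated at 33°C for 180 min. NaOH strand separation, then anti-BrdU-AP detection at 405 nm. IC50 fitted from seven inhibitor concentrations; two to four runs in duplicate.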

[10] = Inhibition of HIV1 reverse transcriptase 75I/77L/116Y/151M/184V mutant in presence of 5 mM ATP by heteropolymeric DNA polymerase assay; set-up: species or system Human immunodeficiency virus 1; in short: as §1
[11] = Inhibition of HIV1 reverse transcriptase wild type HXB2(b) in presence of 5 mM ATP by heteropolymeric DNA polymerase assay; set-up: species or system Human immunodeficiency virus 1; in short: as §5
[12] = target: T1, Human immunodeficiency virus type 1 reverse transcriptase; assay: Inhibition of HIV1 LAI reverse transcriptase wild type in presence of 5 mM ATP by heteropolymeric DNA polymerase assay; in short: as §5
[13] = Inhibition of HIV1 LAI reverse transcriptase 65R mutant in presence of 5 mM ATP by heteropolymeric DNA polymerase assay; set-up: species or system Human immunodeficiency virus 1; in short: as §1
[14] = target: T1, Human immunodeficiency virus type 1 reverse transcriptase; assay: Inhibition of HIV1 pNL4-3 reverse transcriptase wild type pNL4-3 in presence of 5 mM ATP by heteropolymeric DNA polymerase assay; in short: as §5
[15] = Inhibition of HIV1 pNL4-3 reverse transcriptase 115F mutant in presence of 5 mM ATP by heteropolymeric DNA polymerase assay; set-up: species or system Human immunodeficiency virus 1; in short: as §1
[16] = Inhibition of HIV1 reverse transcriptase 184V mutant by heteropolymeric DNA polymerase assay; set-up: species or system Human immunodeficiency virus 1; in short: as §3
[17] = Inhibition of HIV1 reverse transcriptase 41L/67N/70R/210W/215Y mutant by heteropolymeric DNA polymerase assay; set-up: species or system Human immunodeficiency virus 1; in short: as §3
[18] = Inhibition of HIV1 reverse transcriptase 41L/69S-SG/210W/215Y mutant by heteropolymeric DNA polymerase assay; set-up: species or system Human immunodeficiency virus 1; in short: as §3
[19] = Inhibition of HIV1 reverse transcriptase 75I/77L/116Y/151M mutant by heteropolymeric DNA polymerase assay; set-up: species or system Human immunodeficiency virus 1; in short: as §3
[20] = Inhibition of HIV1 reverse transcriptase 75I/77L/116Y/151M/184V mutant by heteropolymeric DNA polymerase assay; set-up: species or system Human immunodeficiency virus 1; in short: as §3
[21] = Inhibition of HIV1 reverse transcriptase 41L/67N/70R/210W/215Y mutant in presence of 20 uM dNTP by heteropolymeric DNA polymerase assay; set-up: species or system Human immunodeficiency virus 1
In short: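 DNA polymerase assay with 5 mM ATP and purified HIV-1 RT (HXB2 background) on a plate-bound primer with a 5′-A12-(GTCA)5-3′ template. Each dNTP (dATP, dGTP, dCTP, BrdUTP) is set at either 1 μM or 20 μM. Incubation 180 min at 33°C, anti-BrdU-AP readout at 405 nm. IC50 from at least two experiments in duplicate. Fold change is relative to wild-type RT at the same dNTP level.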

[22] = Inhibition of HIV1 reverse transcriptase wild type HXB2(a) in presence of 5'-A12-(GTCA)5-3' by heteropolymeric DNA polymerase assay; set-up: species or system Human immunodeficiency virus 1; in short: as §4
[23] = Inhibition of HIV1 HXB2 reverse transcriptase 41L/67N/70R/215Y/219Q mutant in presence of 5 mM ATP by heteropolymeric DNA polymerase assay
[24] = Inhibition of HIV1 reverse transcriptase 41L/69S-SG/210W/215Y mutant in presence of 5'-A12-(GTCA)5-3' by heteropolymeric DNA polymerase assay

Cc1cn([C@H]2C[C@H](N=[N+]=[N-])[C@@H](COP(=O)(O)OP(=O)(O)OP(=O)(O)O)O2)c(=O)[nH]c1=O [ZIDOVUDINE TRIPHOSPHATE]
IC50 [1]: 9000 nM | IC50 [2]: 80 nM | IC50 [3]: 130 nM | IC50 [4]: 130 nM | IC50 [5]: 460 nM | IC50 [6]: 4400 nM | IC50 [7]: 900 nM | IC50 [8]: 520 nM | IC50 [9]: 460 nM | IC50 [10]: 22000 nM | IC50 [11]: 480 nM | IC50 [12]: 300 nM | IC50 [13]: 610 nM | IC50 [14]: 420 nM | IC50 [15]: 550 nM | IC50 [16]: 250 nM | IC50 [17]: 140 nM | IC50 [18]: 160 nM | IC50 [19]: 5100 nM | IC50 [20]: 10600 nM | IC50 [21]: 16000 nM | IC50 [22]: 460 nM | IC50 [23]: 2500 nM | IC50 [24]: 4400 nM

C[C@H](Cn1cnc2c(N)ncnc21)OCP(=O)(O)OP(=O)(O)OP(=O)(O)O
IC50 [1]: 11000 nM | IC50 [2]: 550 nM | IC50 [3]: 1200 nM | IC50 [4]: 1100 nM | IC50 [5]: 3300 nM | IC50 [6]: 24000 nM | IC50 [7]: 5900 nM | IC50 [8]: 2300 nM | IC50 [9]: 3300 nM | IC50 [10]: 4600 nM | IC50 [11]: 3200 nM | IC50 [12]: 1300 nM | IC50 [13]: 21000 nM | IC50 [14]: 4000 nM | IC50 [15]: 3700 nM | IC50 [16]: 2200 nM | IC50 [17]: 1400 nM | IC50 [18]: 3700 nM | IC50 [19]: 8000 nM | IC50 [20]: 2900 nM | IC50 [21]: 49000 nM | IC50 [22]: 3300 nM | IC50 [23]: 10500 nM | IC50 [24]: 24000 nM

Cc1cn([C@H]2CO[C@@H](COP(=O)(O)OP(=O)(O)OP(=O)(O)O)O2)c(=O)[nH]c1=O
IC50 [1]: 6100 nM | IC50 [2]: 110 nM | IC50 [3]: 100 nM | IC50 [4]: 80 nM | IC50 [5]: 380 nM | IC50 [6]: 1600 nM | IC50 [7]: 700 nM | IC50 [8]: 500 nM | IC50 [9]: 380 nM | IC50 [10]: 15000 nM | IC50 [11]: 380 nM | IC50 [12]: 190 nM | IC50 [13]: 750 nM | IC50 [14]: 300 nM | IC50 [15]: 200 nM | IC50 [16]: 180 nM | IC50 [18]: 110 nM | IC50 [19]: 2100 nM | IC50 [20]: 7100 nM | IC50 [21]: 2400 nM | IC50 [22]: 380 nM | IC50 [23]: 840 nM | IC50 [24]: 1600 nM
